The results in this text go back to ChEMBL document CHEMBL1131634, “Axially chiral N-benzyl-N,7-dimethyl-5-phenyl-1, 7-naphthyridine-6-carboxamide derivatives as tachykinin NK1 receptor antagonists: determination of the absolute stereochemical requirements” (J Med Chem, 1998).

One test deals with Substance-P receptor (Homo sapiens, UniProt P25103). Kind of test: Binding affinity at Tachykinin receptor 1 by measuring its ability to inhibit [125I]BH-SP binding in human IM-9 cells (Lymphoblast cells). It is filed as cell-based.
Substance-P receptor, sequence (P25103 whole entry): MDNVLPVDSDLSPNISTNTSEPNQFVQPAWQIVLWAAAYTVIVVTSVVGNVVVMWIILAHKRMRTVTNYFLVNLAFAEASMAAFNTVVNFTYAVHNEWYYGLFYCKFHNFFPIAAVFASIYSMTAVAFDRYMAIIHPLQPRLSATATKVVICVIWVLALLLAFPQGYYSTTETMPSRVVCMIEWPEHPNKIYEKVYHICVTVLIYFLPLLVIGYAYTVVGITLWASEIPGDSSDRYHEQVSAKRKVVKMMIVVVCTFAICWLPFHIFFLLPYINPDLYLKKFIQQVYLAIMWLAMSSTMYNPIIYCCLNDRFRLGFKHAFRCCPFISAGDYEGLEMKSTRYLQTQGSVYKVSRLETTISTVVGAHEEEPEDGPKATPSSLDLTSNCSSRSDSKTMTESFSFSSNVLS
Test [1] concerns Cavia porcellus. Kind of test: In vivo inhibition of capsaicin-induced plasma extravasation in guinea pig trachea on intravenous administration. The class given is functional. The essentials: (§1)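 Guinea pigs received compound iv or po before capsaicin challenge, and tracheal plasma extravasation was measured. ID50 was derived from 5–8 animals per dose and reported with 95% confidence limits.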

In test [2] the test system is Cavia porcellus. Kind of test: In vivo inhibition of capsaicin-induced plasma extravasation in guinea pig trachea on peroral administration. The conditions noted are these: po. The class given is functional. The essentials: as §1
Test [3] concerns Cavia porcellus. The test can be described thus: In vivo inhibition (percentage) of capsaicin-induced plasma extravasation in guinea pig trachea on intravenous administration at 1.0 mg/kg. It is filed as functional. Put shortly:
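Guinea pigs were given a single iv dose of 1.0 mg/kg. Capsaicin-induced tracheal plasma extravasation was then measured, with percent inhibition reported (n = 5 or 6).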

Structures are written as SMILES.

Regarding `Cc1ccc(-c2c(C(=O)N(C)[C@H](C)c3ccccc3)n(C)c(=O)c3ncccc23)cc1`, at Substance-P receptor, the IC50 (usually the concentration at which inhibition is half-maximal) came out at 130 nM.

With `Cc1ccc(-c2c(C(=O)N(C)[C@@H](C)c3cc(C(F)(F)F)cc(C(F)(F)F)c3)n(C)c(=O)c3ncccc23)cc1` (stereo in doubt; 3a-A) [7-METHYL-8-OXO-5-P-TOLYL-7,8-DIHYDRO-[1,7]NAPHTHYRIDINE-6-CARBOXYLIC ACID (S)-[(S)-1-(3,5-BIS-TRIFLUOROMETHYL-PHENYL)-ETHYL]-METHYL-AMIDE (ENANTIOMERIC MIX)], the figures for the ED50 in the test with Cavia porcellus [1] and in the test on Cavia porcellus [2] were 0.0093 mg/kg and 0.0677 mg/kg, respectively. This compound displayed an IC50 at Substance-P receptor of 0.8 nM. On to `Cc1ccc(-c2c(C(=O)N(C)[C@@H](C)c3cc(C(F)(F)F)cc(C(F)(F)F)c3)n(C)c(=O)c3ncccc23)cc1` (stereo in doubt; 3a-B) [7-METHYL-8-OXO-5-P-TOLYL-7,8-DIHYDRO-[1,7]NAPHTHYRIDINE-6-CARBOXYLIC ACID (S)-[(S)-1-(3,5-BIS-TRIFLUOROMETHYL-PHENYL)-ETHYL]-METHYL-AMIDE (ENANTIOMERIC MIX)], for which the inhibition in vivo (usually the percentage by which the read-out fell short of the control) at 1 mg/kg in the test on Cavia porcellus [3] stood at 61.8%. This compound yielded an IC50 at Substance-P receptor of 44 nM. In the case of `Cc1ccc(-c2c(C(=O)N(C)[C@H](C)c3cc(C(F)(F)F)cc(C(F)(F)F)c3)n(C)c(=O)c3ncccc23)cc1` (stereo in doubt; 3b-A) [7-METHYL-8-OXO-5-P-TOLYL-7,8-DIHYDRO-[1,7]NAPHTHYRIDINE-6-CARBOXYLIC ACID (S)-[(R)-1-(3,5-BIS-TRIFLUOROMETHYL-PHENYL)-ETHYL]-METHYL-AMIDE (ENANTIOMERIC MIX)], in the test on Cavia porcellus [1], the ED50 – broadly, the dose at which the effect has come halfway, by size or by number of responders – was determined as 0.412 mg/kg. This compound returned an IC50 on Substance-P receptor of 19 nM. `Cc1ccc(-c2c(C(=O)N(C)[C@H](C)c3cc(C(F)(F)F)cc(C(F)(F)F)c3)n(C)c(=O)c3ncccc23)cc1` (stereo in doubt; 3b-B) [7-METHYL-8-OXO-5-P-TOLYL-7,8-DIHYDRO-[1,7]NAPHTHYRIDINE-6-CARBOXYLIC ACID (S)-[(R)-1-(3,5-BIS-TRIFLUOROMETHYL-PHENYL)-ETHYL]-METHYL-AMIDE (ENANTIOMERIC MIX)] had an inhibition in vivo at 1 mg/kg in the test on Cavia porcellus [3] of 6.9%. Moreover, the IC50 on Substance-P receptor is 620 nM. Take `Cc1ccc(-c2c(C(=O)N(C)Cc3cc(C(F)(F)F)cc(C(F)(F)F)c3)n(C)c(=O)c3ncccc23)cc1` [7-METHYL-8-OXO-5-P-TOLYL-7,8-DIHYDRO-[1,7]NAPHTHYRIDINE-6-CARBOXYLIC ACID (3,5-BIS-TRIFLUOROMETHYL-BENZYL)-METHYL-AMIDE (STRUCTURAL MIX)]: in the test with Cavia porcellus [2], the 50% effect level (ED50) was put at a dose of 0.11 mg/kg.
